Experimental data reported in ChEMBL document CHEMBL5329162, “The sulfonadyns: a class of aryl sulfonamides inhibiting dynamin I GTPase and clathrin mediated endocytosis are anti-seizure in animal models” (RSC Med Chem, 2023).
The source made the active and inactive calls.

Assays:
[1] = (§1) Inhibition of phosphotidylserine liposome-stimulated sheep brain Dynamin 1 GTPase activity using GTP as substrate by malachite green assay; assay type: tissue-based, Ovis aries
How it was run: (§2)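 Native dynamin I from sheep brain (membrane extraction, GST-Amph2-SH3-sepharose affinity), stimulated by sonicated phosphatidylserine liposomes; GTP hydrolysis read as orthophosphate by malachite green. DMSO at most 3.3% final. […] 300 μM is the top concentration tested.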

[2] = Inhibition of clathrin-mediated endocytosis in serum-starved human U2OS cells assessed as reduction in Tfn-A594 uptake pretreated for 30 mins followed by Tfn-A594 addition and measured after 8 mins; assay type: cell-based
How it was run: (§3)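 U2OS cells on fibronectin-coated plates, serum-starved 16 h, then compound (usually 6 concentrations, 1–300 μM) or vehicle for 30 min, then Tfn-A594 4 μg mL⁻¹ for 8 min at 37 °C. Surface Tfn acid-stripped (pH 2.8), PFA-fixed, DAPI-stained; automated imaging of integrated Tfn intensity per cell, as % of vehicle. DMSO at most 1%.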

Rattus norvegicus [3] = species: Rattus norvegicus; test: Inhibition of synaptic vesicle endocytosis in Sprague-Dawley rat cerebrum synaptosomes assessed as reduction in depolarisation-stimulated FM4-64 uptake preincubated for 30 mins followed by FM4-64 addition for 2 mins and further depolarised for 2 mins by fluorescent imaging analysis; assay type: functional, Synaptosome; settings: for inhibition: Synaptosome, time 34.0 min
How it was run: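 Purified rat cerebrum synaptosomes (male, 6–8 weeks) attached to plates at 30 °C in Krebs buffer with 0.1 mM CaCl₂, pH 7.4. Compound or DMSO (1%) for 30 min, then 1 μM FM 4-64 for 2 min, then 80 mM KCl depolarisation for 2 min. Imaged ex 476–524/em 608–742 nm; intensity normalised to control uptake (1.0).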

Ovis aries [4] = species: Ovis aries; test: as §1; assay type: tissue-based; how it was run: as §2
Ovis aries [5] = species: Ovis aries; test: Competitive inhibition of phosphotidylserine liposome-stimulated sheep brain Dynamin 1 GTPase activity using varying concentrations of Mg2+.GTP as substrate at 3 to 7 uM by Lineweaver-Burk plot analysis; assay type: tissue-based; settings: dose 3-7 µM
Mus musculus [6] = test: Antiseizure activity against electrically stimulated seizure in C57BL/6 mouse model assessed as increase in seizures threshold at 30 to 60 mg/kg, ip pretreated for 30 mins followed by electrical stimulation at 6 Hz; assay type: functional, organism-based; settings: dose 30-60 mg/kg
How it was run: (§4)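 Mouse 6 Hz corneal stimulation (0.2 ms rectangular pulse, 3 s, varying current). Given ip 30 min before stimulation; DMA 20%/Tween-80 5%/PEG300 75% vehicle for test doses (10, 30, 60 mg kg⁻¹), 0.9% saline for valproate (400 mg kg⁻¹). Seizure scored as stunned/fixed posture, rearing, forelimb clonus or twitching. EC50 current by up-and-down method, 2 mA steps; each mouse used once; Mann–Whitney U vs vehicle.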

Mus musculus [7] = test: Antiseizure activity against electrically stimulated seizure in C57BL/6 mouse model assessed as increase in seizures threshold at 10 mg/kg, ip pretreated for 30 mins followed by electrical stimulation at 6 Hz; assay type: functional, organism-based; how it was run: as §4
Rattus norvegicus [8] = species: Rattus norvegicus; test: Inhibition of exocytosis in Sprague-Dawley rat brain synaptosome assessed as effect on Ca2+ dependent glutamate release at 80 uM preincubated for 1 mins in presence of NADP followed by glutamate dehydrogenase addition and further stimulated with 4-aminopyridine for 4 mins by spectrofluorimeter; assay type: functional; settings: time 5.0 min
How it was run: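 Synaptosomes (0.6 mg in 2 ml) in Krebs-like buffer, pH 7.4, 37 °C, containing 1.2 mM CaCl₂ or calcium-free with 1 mM EGTA. Started with 1 mM NADP; glutamate dehydrogenase 50 U added after 1 min; 4-aminopyridine stimulation after 4 min. Released glutamate followed as NADPH fluorescence (ex 340/em 460 nm).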

Mus musculus [9] = test: Antiseizure activity against electrically stimulated seizure in C57BL/6 mouse model assessed as increase in current required to provoke seizures at 400 mg/kg, ip pretreated for 30 mins followed by electrical stimulation at 6 Hz; assay type: functional, organism-based; how it was run: as §4
Ovis aries [10] = species: Ovis aries; test: Inhibition of phosphotidylserine liposome-stimulated sheep brain Dynamin 1 GTPase activity using GTP as substrate at 300 uM by malachite green assay relative to control; assay type: tissue-based; how it was run: as §2
[11] = Inhibition of clathrin-mediated endocytosis in human U2OS cells assessed as reduction in Tfn-A594 uptake pretreated for 30 mins; assay type: cell-based; how it was run: as §3

CN(C)c1cccc2c(S(=O)(=O)NCCNC/C=C/c3ccc(Br)cc3)cccc12
IC50 [1]: 3.9 µM
IC50 [2]: 29 µM
IC50 (Rattus norvegicus [3]): 127 µM

O=S(=O)(NCCCCNC/C=C/c1ccc(Br)cc1)c1cccc2cnccc12
IC50 [1]: 8.1 µM

O=S(=O)(NCCNC/C=C/c1ccc(Br)cc1)c1cccc2ccccc12
IC50 [1]: 4.4 µM
IC50 [2]: 12.4 µM
inhibition (Rattus norvegicus [3]): inactive

NCCNS(=O)(=O)c1cccc2cnccc12
inhibition (Ovis aries [4]): inactive

O=S(=O)(NCCNC/C=C/c1ccc(F)cc1)c1cccc2cnccc12
IC50 [1]: 20.3 µM

CN(C)c1ccc(/C=C/CNCCNS(=O)(=O)c2cccc3cnccc23)cc1
IC50 [1]: 19.9 µM

CC(C)(C)c1ccc(/C=C/CNCCNS(=O)(=O)c2cccc3cnccc23)cc1
IC50 [1]: 6.6 µM

O=S(=O)(NCCCCCCNC/C=C/c1ccc(Br)cc1)c1cccc2ccccc12
IC50 [1]: 5.2 µM
IC50 [2]: 27.1 µM
inhibition (Rattus norvegicus [3]): inactive

O=S(=O)(NCCCNC/C=C/c1ccc(Br)cc1)c1cccc2cnccc12
IC50 [1]: 7.1 µM

O=S(=O)(c1cccc2cnccc12)N1CCN(C/C=C/c2ccc(Br)cc2)CC1
IC50 [1]: 58.2 µM

O=S(=O)(NCCCCCCNC/C=C/c1ccc(Br)cc1)c1cccc2cnccc12
inhibition (Ovis aries [5]): Active
IC50 [1]: 3.7 µM
IC50 [2]: 15.9 µM
IC50 (Rattus norvegicus [3]): 265 µM

CN(C/C=C/c1ccc(Br)cc1)CCNS(=O)(=O)c1cccc2ccccc12
IC50 [1]: 10.5 µM

Cc1ccc(/C=C/CNCCNS(=O)(=O)c2cccc3cnccc23)cc1
IC50 [1]: 22.4 µM

CN(C)c1cccc2c(S(=O)(=O)NCCCCCN)cccc12
IC50 [1]: 45.1 µM
IC50 [2]: 205 µM
IC50 (Rattus norvegicus [3]): > 300 µM

O=S(=O)(NCCNC/C=C/c1ccc(Br)cc1)c1ccc2ccccc2c1
IC50 [1]: 3.6 µM
IC50 [2]: 9.3 µM
inhibition (Rattus norvegicus [3]): inactive

O=S(=O)(NCCCNC/C=C/c1ccc(Br)cc1)c1cccc2ccccc12
Activity (Mus musculus [6]): Active
inhibition (Ovis aries [5]): Active
Activity (Mus musculus [7]): inactive
IC50 [1]: 3.5 µM
IC50 [2]: 27.3 µM
IC50 (Rattus norvegicus [3]): 12.3 µM
inhibition (Rattus norvegicus [8]): inactive

O=S(=O)(NCCNC/C=C/c1ccccc1)c1cccc2cnccc12
IC50 [1]: 38.2 µM

CCCC(CCC)C(=O)O
Activity (Mus musculus [9]): Active

O=S(=O)(NCCNC/C=C/c1ccc(Cl)cc1)c1cccc2cnccc12
IC50 [1]: 9.2 µM

O=S(=O)(NCCNC/C=C/c1ccc(C(F)(F)F)cc1)c1cccc2cnccc12
IC50 [1]: 12.4 µM

CN(C/C=C/c1ccc(Br)cc1)CCN(C)S(=O)(=O)c1cccc2ccccc12
IC50 [1]: 8.7 µM

O=S(=O)(NCCNCCCc1ccccc1)c1cccc2cnccc12
IC50 [1]: 30.1 µM

O=S(=O)(NCCNC/C=C/c1ccc(Br)cc1)c1cccc2cccnc12
IC50 [1]: 9.5 µM

O=C(/C=C/c1ccc(Br)cc1)NCCNS(=O)(=O)c1cccc2cnccc12
inhibition (Ovis aries [10]): < 50%
IC50 [1]: > 300 µM

O=C(N/N=C/c1cc(O)c(O)cc1O)c1cc2ccccc2cc1O
IC50 [11]: 5.7 µM

O=S(=O)(NCCCCNC/C=C/c1ccc(Br)cc1)c1cccc2ccccc12
IC50 [1]: 3 µM
IC50 [2]: 11.3 µM
inhibition (Rattus norvegicus [3]): inactive

O=S(=O)(NCCNCCc1ccccc1)c1cccc2cnccc12
IC50 [1]: 96.8 µM

O=S(=O)(NCCNC/C=C/c1ccc(Br)cc1)c1cccc2cnccc12
IC50 [1]: 7 µM
